# Several values for one entry are separate records, joined by “and”; a condition that tells them apart may be missing. Identical values can stand only once. Entries after “also recorded” stand apart in the source; their conditions may differ.
# Experiments:
# [1] = system: RAW macrophages; assay: Cytotoxicity of MAPK inhibitors; type: cell-based, mouse; conditions: unpublished data
# [2] = system: p300 HAT domain; assay: In vitro acetylation of MKP-1 docking domain peptides by p300; type: biochemical; conditions: recombinant p300 HAT domain, labelled acetyl-CoA, 30°C 10 min, autoradiography
# [3] = system: NOS2; assay: NOS2 protein levels by immunoblot in RAW cells; type: cell-based, mouse; conditions: macrophages, TLR agonist 16 h
# Summary of the method: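 RAW 264.7 cells were handled in two ways. For agonist response, cells were exposed to the TLR agonists PGN, poly(I:C), LPS or E. coli for 16 h, with or without TSA. For TSA dose-response, cells were pretreated with increasing TSA for 1 h, then given LPS 100 ng/ml for 6 h, with ERα as the blot control. In both, lysates were immunoblotted for NOS2.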
# [4] = system: HEK293 cells; assay: Acetylation of HA-MKP-1 in HEK293 cells; type: cell-based; conditions: IP acetyl-lysine, blot HA
# [5] = MKP-1 catalytic; type: biochemical; conditions: OMFP, A 477 nm, 30°C, 0–40 min, n = 2 ± SD
# Summary of the method: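 Recombinant MKP-1 (0.66 μg) was acetylated or not with recombinant p300 HAT (2.5 μg) and 5 μl of 1 mM acetyl-CoA stock for 30 min at 30°C. Recombinant p38 (2 μg) or control was added for 1 h at 30°C. The substrate 3-O-methylfluorescein phosphate was then added and A477 nm monitored at 30°C. n = 2, ± SD.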
# [6] = system: phospho-p38; assay: Dephosphorylation of recombinant phospho-p38 by recombinant MKP-1; type: biochemical; conditions: for dephosphorylation of phospho-p38, without p300: recombinant MKP-1, immunoblot; for dephosphorylation of phospho-p38, effect of adding p300: recombinant MKP-1 acetylated with p300, immunoblot
# Summary of the method: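 Recombinant His-MKP-1 made from pRSET-His-MKP-1 by in vitro transcription and translation. It was incubated with recombinant p300 and cold acetyl-CoA, or with control. It was then incubated with recombinant phospho-p38, and remaining phospho-p38 was detected by immunoblotting.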
# [7] = system: p38; assay: Phospho-p38 in MKP-1 KO MEFs rescued with MKP-1; type: cell-based, mouse; conditions: 4-HT, then LPS and TSA 1 h
# Summary of the method: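 MKP-1−/− fibroblasts were immortalized with SV40 T-antigen and transfected with MKP-1(WT)-ERα or MKP-1(K57R)-ERα. Expression was induced with 200 nM 4-hydroxytamoxifen, then cells were treated with LPS and TSA for 1 h. Lysates were immunoblotted for phospho-p38, total p38 and the ER tag.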
# [8] = system: TNF-α; assay: LPS-induced TNF-α RNA in MKP-1 KO MEFs rescued with MKP-1; type: cell-based, mouse; conditions: 4-HT, then LPS and TSA 1 h; RT-PCR
molecule,measurement,setting,value
C[S+]([O-])c1ccc(-c2nc(-c3ccncc3)c(-c3ccc(F)cc3)[nH]2)cc1 (centres unmarked) [SB203580],cytotoxicity,[1],not cytotoxic
Oc1c2ccccc2c2c3c(cccc13)N=N2 [SP600125],cytotoxicity,[1],not cytotoxic
N#CC(=C(/N)Sc1ccccc1N)/C(C#N)=C(/N)Sc1ccccc1N [U0126],cytotoxicity,[1],not cytotoxic
RFSTIVRRRAKGAMGLEHIVPNAELRGRLLA [MKP-1(47–76)(WT)],acetylation of peptide by p300,[2],p300 acetylates MKP-1(47–76)
RFSTIVRRRARGAMGLEHIVPNAELRGRLLA [MKP-1(47–76)(K57R)],acetylation of peptide by p300,[2],p300 cannot acetylate MKP-1(47–76)(K57R)
peptidoglycan,"NOS2 expression, activation by TLR agonist alone",[3],can activate NOS2 expression in macrophages
"HA-MKP-1(K57R) (protein, UniProt P28562 1-367, looked up, variant K57R, HA tag) Dual specificity protein …: MVMEVGTLDAGGLRALLGERAAQCLLLDCRSFFAFNAGHIAGSVNVRFSTIVRRRARGAMGLEHIVPNAELRGRLLAGAYHAVVLLDERSAALDGAKRDGTLALAAGALCREARAAQVFFLKGGYEAFSASCPELCSKQSTPMGLSLPLSTSVPDSAESGCSSCSTPLYDQGGPVEILPFLYLGSAYHASRKDMLDALGITALINVSANCPNHFEGHYQYKSIPVEDNHKADISSWFNEAIDFIDSIKNAGGRVFVHCQAGISRSATICLAYLMRTNRVKLDEAFEFVKQRRSIISPNFSFMGQLLQFESQVLAPHCSAEAGSPAMAVLDRGTSTTTVFNFPVSIPVHSTNSALSYLQSPITTSPSC",acetylation of HA-MKP-1 in cells in response to LPS and TSA,[4],MKP-1(K57R) is not
"MKP-1: Recombinant MKP-1, acetylated or not with p300 and acetyl-CoA (protein, UniProt P28562 1-367, looked up, optionally acetylated) Dual specificity protein …: MVMEVGTLDAGGLRALLGERAAQCLLLDCRSFFAFNAGHIAGSVNVRFSTIVRRRAKGAMGLEHIVPNAELRGRLLAGAYHAVVLLDERSAALDGAKRDGTLALAAGALCREARAAQVFFLKGGYEAFSASCPELCSKQSTPMGLSLPLSTSVPDSAESGCSSCSTPLYDQGGPVEILPFLYLGSAYHASRKDMLDALGITALINVSANCPNHFEGHYQYKSIPVEDNHKADISSWFNEAIDFIDSIKNAGGRVFVHCQAGISRSATICLAYLMRTNRVKLDEAFEFVKQRRSIISPNFSFMGQLLQFESQVLAPHCSAEAGSPAMAVLDRGTSTTTVFNFPVSIPVHSTNSALSYLQSPITTSPSC","phosphatase activity, effect of recombinant p38",[5],increases the phosphatase activity of MKP-1
same,increase of phosphatase activity by acetylation in the presence of p38,"[5]; p300 and acetyl-CoA 30 min at 30°C, then p38 1 h at 30°C",~125% and > 100%
same,"phosphatase activity, effect of acetylation without p38",[5]; p300 and acetyl-CoA,negligible effect on phosphatase activity; also recorded: does not affect phosphatase activity of the enzyme alone
"MKP-1(K57R) (protein, UniProt P28562 1-367, looked up, variant K57R) Dual specificity protein …: MVMEVGTLDAGGLRALLGERAAQCLLLDCRSFFAFNAGHIAGSVNVRFSTIVRRRARGAMGLEHIVPNAELRGRLLAGAYHAVVLLDERSAALDGAKRDGTLALAAGALCREARAAQVFFLKGGYEAFSASCPELCSKQSTPMGLSLPLSTSVPDSAESGCSSCSTPLYDQGGPVEILPFLYLGSAYHASRKDMLDALGITALINVSANCPNHFEGHYQYKSIPVEDNHKADISSWFNEAIDFIDSIKNAGGRVFVHCQAGISRSATICLAYLMRTNRVKLDEAFEFVKQRRSIISPNFSFMGQLLQFESQVLAPHCSAEAGSPAMAVLDRGTSTTTVFNFPVSIPVHSTNSALSYLQSPITTSPSC","dephosphorylation of phospho-p38, without p300",[6],can decrease the phosphorylation of p38
same,"dephosphorylation of phospho-p38, effect of adding p300",[6],no further effect on MKP-1 dephosphorylation of p38
same,effect of TSA on phospho-p38 in MKP-1 KO MEFs after ectopic expression,[7],cannot restore the effects of TSA upon phospho-p38
same,effect of TSA on LPS-induced TNF-α in MKP-1 KO MEFs after ectopic expression,[8],not with MKP-1(K57R)
"MKP-1(WT): recombinant or ectopically expressed wild-type MKP-1 (protein, left off: ERα ligand-binding domain, end not stated, kept) MVMEVGILDAGGLRALLREGAAQCLLLDCRSFFAFNAGHIAGSVNVRFSTIVRRRAKGAMGLEHIVPNAELRGRLLAGAYHAVVLLDERSASLDGAKRDGTLALAAGALCREARSTQVFFLQGGYEAFSASCPELCSKQSTPTGLSLPLSTSVPDSAESGCSSCSTPLYDQGGPVEILSFLYLGSAYHASRKDMLDALGITALINVSANCPNHFEGHYQYKSIPVEDNHKADISSWFNEAIDFIDSIKDAGGRVFVHCQAGISRSATICLAYLMRTNRVKLDEAFEFVKQRRSIISPNFSFMGQLLQFESQVLAPHCSAEAGSPAMAVLDRGTSTTTVFNFPVSIPVHPTNSALNYLKSPITTSPSC","dephosphorylation of phospho-p38, without p300",[6],reduces phosphorylation of p38
same,"dephosphorylation of phospho-p38, effect of adding p300",[6],further decrease in phosphorylation of p38
same,effect of TSA on phospho-p38 in MKP-1 KO MEFs after ectopic expression,[7],restores the ability of TSA to decrease phospho-p38 levels

# Reference: paper PMC2413043 (The Journal of Experimental Medicine, 2008)
